Measured values reported in ChEMBL document CHEMBL1287654, “Anticancer activity of N-bis(trifluoromethyl)alkyl-N'-(polychlorophenyl) and N'-(1,2,4-triazolyl) ureas” (2010).

Assays:
Format in all cases: functional
MCF7 [1] = assay: Growth inhibition of human MCF7 cells assessed as cell growth at 100 uM after 48 hrs by sulforhodamine B assay relative to control; conditions: MCF7, 48 h, read-out: Activity
Procedure, shortened: (§1)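 One-dose pre-test on MCF7, NCI-H460 and SF-268. Cells were inoculated and pre-incubated on a microtiter plate, then given a single 10^-4 M dose and incubated 48 h. Growth was read spectrophotometrically and expressed as percent of untreated control cells; negative values indicate cell kill.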

NCI-H460 = assay: Growth inhibition of human NCI-H460 cells assessed as cell growth at 100 uM after 48 hrs by sulforhodamine B assay relative to control; conditions: NCI-H460, 48 h, read-out: Activity; procedure, shortened: as §1
SF-268 [2] = assay: Growth inhibition of human SF268 cells assessed as cell growth at 100 uM after 48 hrs by sulforhodamine B assay relative to control; conditions: SF-268, 48 h, read-out: Activity; procedure, shortened: as §1
[3] = Growth inhibition of human leukemia cell after 48 hrs by sulforhodamine B assay
Procedure, shortened: (§2)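 Subpanel median growth inhibitory concentration: the average sensitivity of each tumor-type subpanel of the NCI 60-cell-line panel, derived from per-cell-line GI50 values. GI50 values came from a five log dose range and are expressed as log molar concentration for 50% net growth inhibition.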

[4] = Growth inhibition of human colon cancer cell after 48 hrs by sulforhodamine B assay; conditions: Cancer cell lines; procedure, shortened: as §2
HOP-62 = assay: Growth inhibition of human HOP62 cells after 48 hrs by sulforhodamine B assay; conditions: HOP-62, 48 h
Procedure, shortened: (§3)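 NCI 60-cell-line main test over a five-log dose range. GI50 is the molar concentration giving half-growth inhibition, reported as log molar. Subpanel values are median GI50 across that subpanel's lines. Where 50% inhibition was not reached within the tested interval, the highest tested concentration was used.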

[5] = Growth inhibition of human renal cancer cell after 48 hrs by sulforhodamine B assay; conditions: Cancer cell lines; procedure, shortened: as §2
HCT-15 = assay: Growth inhibition of human HCT15 cells after 48 hrs by sulforhodamine B assay; conditions: HCT-15, 48 h; procedure, shortened: as §3
A498 = assay: Growth inhibition of human A498 cells after 48 hrs by sulforhodamine B assay; conditions: A498, 48 h; procedure, shortened: as §3
[6] = Growth inhibition of human non-small lung cancer cell after 48 hrs by sulforhodamine B assay; conditions: Cancer cell lines; procedure, shortened: as §2
[7] = Growth inhibition of human prostate cancer cell after 48 hrs by sulforhodamine B assay; conditions: Cancer cell lines; procedure, shortened: as §2
[8] = Growth inhibition of human CNS cancer cell after 48 hrs by sulforhodamine B assay; conditions: Cancer cell lines; procedure, shortened: as §3
[9] = Growth inhibition of human breast cancer cell after 48 hrs by sulforhodamine B assay; conditions: Cancer cell lines; procedure, shortened: as §2
NCI/ADR-RES = assay: Growth inhibition of human NCI/ADR-RES cells after 48 hrs by sulforhodamine B assay; procedure, shortened: as §3
[10] = Growth inhibition of human ovarian cancer cell after 48 hrs by sulforhodamine B assay; conditions: Cancer cell lines; procedure, shortened: as §2
[11] = Growth inhibition of human melanoma cell after 48 hrs by sulforhodamine B assay; procedure, shortened: as §2
UACC-62 = assay: Growth inhibition of human UACC62 cells after 48 hrs by sulforhodamine B assay; conditions: UACC-62, 48 h
Procedure, shortened: (§4)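 NCI 60-cell-line main screen across nine tumor types, with five log dose range per compound. GI50 is the molar concentration giving half growth inhibition, reported as the log of the molar concentration that inhibits 50% net cell growth.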

BT-549 = assay: Growth inhibition of human BT549 cells after 48 hrs by sulforhodamine B assay; conditions: BT-549, 48 h; procedure, shortened: as §3
786-0 = assay: Growth inhibition of human 786-0 cells after 48 hrs by sulforhodamine B assay; conditions: 786-0, 48 h; procedure, shortened: as §3
MDA-MB-435 = assay: Growth inhibition of human MDA-MB-435 cells after 48 hrs by sulforhodamine B assay; conditions: MDA-MB-435, 48 h; procedure, shortened: as §3
MCF7 [12] = assay: Growth inhibition of human MCF7 cells after 48 hrs by sulforhodamine B assay; conditions: MCF7, 48 h; procedure, shortened: as §3
NCI-H226 = assay: Growth inhibition of human NCI-H226 cells after 48 hrs by sulforhodamine B assay; conditions: NCI-H226, 48 h; procedure, shortened: as §3
A549 = assay: Growth inhibition of human A549 cells after 48 hrs by sulforhodamine B assay; conditions: A549, 48 h; procedure, shortened: as §3
UACC-257 = assay: Growth inhibition of human UACC257 cells after 48 hrs by sulforhodamine B assay; conditions: UACC-257, 48 h; procedure, shortened: as §4
SK-MEL-2 = assay: Growth inhibition of human SK-MEL-2 cells after 48 hrs by sulforhodamine B assay; conditions: SK-MEL-2, 48 h; procedure, shortened: as §3
SF-539 = assay: Growth inhibition of human SF539 cells after 48 hrs by sulforhodamine B assay; conditions: SF-539, 48 h; procedure, shortened: as §3
COLO 205 = assay: Growth inhibition of human COLO205 cells after 48 hrs by sulforhodamine B assay; conditions: COLO 205, 48 h; procedure, shortened: as §3
SNB-75 = assay: Growth inhibition of human SNB75 cells after 48 hrs by sulforhodamine B assay; conditions: SNB-75, 48 h; procedure, shortened: as §4
SN12C = assay: Growth inhibition of human SN12C cells after 48 hrs by sulforhodamine B assay; procedure, shortened: as §4
SF-268 [13] = assay: Growth inhibition of human SF268 cells after 48 hrs by sulforhodamine B assay; conditions: SF-268, 48 h; procedure, shortened: as §3
OVCAR-3 = assay: Growth inhibition of human OVCAR-3 cells after 48 hrs by sulforhodamine B assay; conditions: OVCAR-3, 48 h; procedure, shortened: as §3

CC(NC(=O)Nc1nnc[nH]1)(C(F)(F)F)C(F)(F)F showed a growth at 100 µM (MCF7 [1]) of 98%, a growth at 100 µM (NCI-H460) of 111% and a growth at 100 µM (SF-268 [2]) of 111%.

Molecule CC(NC(=O)Nn1cnnc1)(C(F)(F)F)C(F)(F)F has a growth at 100 µM (MCF7 [1]) of 81%, a growth at 100 µM (NCI-H460) of 94% and a growth at 100 µM (SF-268 [2]) of 105%.

CCC(NC(=O)Nc1nnc[nH]1)(C(F)(F)F)C(F)(F)F gave a growth at 100 µM (MCF7 [1]) of 102%, a growth at 100 µM (NCI-H460) of 86% and a growth at 100 µM (SF-268 [2]) of 102%.

Work on CCC(NC(=O)Nn1cnnc1)(C(F)(F)F)C(F)(F)F yielded a growth at 100 µM (MCF7 [1]) of 84%, a growth at 100 µM (NCI-H460) of 94% and a growth at 100 µM (SF-268 [2]) of 105%.

With CC(NC(=O)Nc1c(Cl)cccc1Cl)(C(F)(F)F)C(F)(F)F the growth at 100 µM (MCF7 [1]) was 82%, the growth at 100 µM (NCI-H460) was 85% and the growth at 100 µM (SF-268 [2]) was 84%.

CC(NC(=O)Nc1c(Cl)cc(Cl)cc1Cl)(C(F)(F)F)C(F)(F)F showed a growth at 100 µM (MCF7 [1]) of 89%, a growth at 100 µM (NCI-H460) of 103% and a growth at 100 µM (SF-268 [2]) of 96%.

Work on CCC(NC(=O)Nc1c(Cl)cccc1Cl)(C(F)(F)F)C(F)(F)F yielded a growth at 100 µM (MCF7 [1]) of 75%, a growth at 100 µM (NCI-H460) of 79% and a growth at 100 µM (SF-268 [2]) of 101%.

CCC(NC(=O)Nc1c(Cl)cc(Cl)cc1Cl)(C(F)(F)F)C(F)(F)F showed a growth at 100 µM (MCF7 [1]) of 88%, a growth at 100 µM (NCI-H460) of 81% and a growth at 100 µM (SF-268 [2]) of 98%.

Molecule CC(NC(=O)Nc1nc2ccccc2s1)(C(F)(F)F)C(F)(F)F has a GI50 [3] of 21.9 µM, a GI50 [4] of 42.7 µM and a GI50 (HOP-62) of 31.6 µM. The GI50 [5] was 28.2 µM, the GI50 (HCT-15) was greater than 100 µM and the GI50 (A498) was 100 µM. The GI50 [6] was 33.9 µM, the GI50 [7] was 56.2 µM and the GI50 [8] was 25.7 µM. For the same molecule, the GI50 [9] was 50.1 µM, the GI50 (NCI/ADR-RES) was greater than 100000 nM and the GI50 [10] was 39.8 µM. The GI50 [11] was 42.7 µM, the GI50 (UACC-62) was greater than 100 µM and the GI50 (BT-549) was greater than 100 µM.

In the case of CCC(NC(=O)Nc1nc2ccccc2s1)(C(F)(F)F)C(F)(F)F, the GI50 [3] is reported as 22.9 µM, the GI50 [4] is reported as 18.6 µM and the GI50 [5] is reported as 15.1 µM. It also gave a GI50 [6] of 18.6 µM, a GI50 (786-0) of 20 µM and a GI50 [7] of 18.2 µM. For the same molecule, the GI50 [8] was 11.7 µM, the GI50 [9] was 18.2 µM and the GI50 (MDA-MB-435) was 20 µM. The GI50 [10] was 17.8 µM, the GI50 (MCF7 [12]) was 15.8 µM and the GI50 [11] was 17.4 µM. The GI50 (NCI-H226) was 15.8 µM, the GI50 (A549) was 15.8 µM and the GI50 (UACC-257) was 20 µM. The GI50 (SK-MEL-2) was 15.8 µM.

In the case of O=c1[nH]cc(F)c(=O)[nH]1 [FLUOROURACIL], the GI50 [3] is reported as 0.562 µM, the GI50 (SF-539) is reported as 63.1 nM and the GI50 [4] is reported as 0.186 µM. For the same molecule, the GI50 (COLO 205) was 158 nM, the GI50 (HOP-62) was 0.398 µM and the GI50 [5] was 0.575 µM. The GI50 (A498) was 0.398 µM, the GI50 [6] was 2 µM and the GI50 (SNB-75) was 79.4 µM. The GI50 (SN12C) was 501 nM, the GI50 [7] was 0.912 µM and the GI50 [8] was 1.35 µM. It also gave a GI50 [9] of 1.38 µM, a GI50 (NCI/ADR-RES) of 316 nM and a GI50 [10] of 1.82 µM. The GI50 (MCF7 [12]) was 0.0794 µM, the GI50 (SF-268 [13]) was 1580 nM and the GI50 [11] was 0.933 µM. For the same molecule, the GI50 (OVCAR-3) was 15.8 nM.
